Variants at the floor of the assay were thinned out.
B1: tRNA (parent)
chain: GUUCCGUUGGCGUAAUGGUAACGCGUCUCCCUCCUAAGGAGAAGACUGCGGGUUCGAGUCCCGUACGGAACG

Variants of: B1
Experiment: yeast fitness relative to wild type (ratio to wild type); higher = fitter; tRNA-Arg(CCU), competitive growth, 37 C, YPD
How it was run: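 Genotype frequency changes were the basis for Darwinian fitness relative to wild type. The frequencies came from 100-nucleotide paired-end sequencing of gene amplicons from the start population and each end population of pooled yeast strains with tRNA-Arg(CCU) gene variants at the native locus. Competition ran in YPD at 37°C for 24 hours in six replicates, genotypes needed ≥ 100 starting reads, and estimates < 0.5 were set to 0.5.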

| Variant | yeast fitness |
| --- | --- |
| U16A A20C | 1.02 |
| U16A A20C U53C | 0.599 |
| U16A A20G C27U C29A G41C G63A | ≤ 0.5 |
| U16A A20U C24G C33G | ≤ 0.5 |
| U16A A21C C30G A36G G51C G52A | ≤ 0.5 |
| U16A A21G C22U G48C G63C | ≤ 0.5 |
| U16A A21U C30A G38A C55A A65C | ≤ 0.5 |
| U16A A21U C33G | ≤ 0.5 |
| U16A A36G A57U A70G | ≤ 0.5 |
| U16A A36G G51A | ≤ 0.5 |
| U16A A37C G48C | 0.546 |
| U16A A37G A40C U47G | ≤ 0.5 |
| U16A A37G G39A C49A G50A G68C | 0.531 |
| U16A A37U C55G G56C | ≤ 0.5 |
| U16A A40U | 1 |
| U16A A42C A69U | 0.505 |
| U16A A42U | 0.907 |
| U16A A42U U53A | ≤ 0.5 |
| U16A A43C A45G | 0.988 |
| U16A A43G A45C | ≤ 0.5 |
| U16A A45C | 0.994 |

| Variant | yeast fitness |
| --- | --- |
| U16A C22A G23C C34U A36G A40U | ≤ 0.5 |
| U16A C22G A69U | 0.791 |
| U16A C22G G48A | 0.994 |
| U16A C22U C55A | 0.808 |
| U16A C22U U26C U54G C66A | 0.58 |
| U16A C24A A43G | ≤ 0.5 |
| U16A C24A A43G G68A | ≤ 0.5 |
| U16A C24A C30G C34U G56C | 0.634 |
| U16A C24G | 0.528 |
| U16A C24G C60A C61G | ≤ 0.5 |
| U16A C24G G56A | ≤ 0.5 |
| U16A C24U C30G U35A | 0.539 |
| U16A C24U C33U A36U A40U G56C A57G A69C | ≤ 0.5 |
| U16A C29G | 0.669 |
| U16A C29G U32A A36G C49U G51A | ≤ 0.5 |
| U16A C30G G50A C60A | 0.547 |
| U16A C30U A45G | ≤ 0.5 |
| U16A C30U A57U | ≤ 0.5 |
| U16A C31A A40C | ≤ 0.5 |
| U16A C31A A40C G52C | ≤ 0.5 |
| U16A C31A C34G C60U G68U | ≤ 0.5 |

| Variant | yeast fitness |
| --- | --- |
| U16A C31G | 0.87 |
| U16A C31G A65C | 0.619 |
| U16A C31G A65U A70G | ≤ 0.5 |
| U16A C34U A70U | ≤ 0.5 |
| U16A C46G A57G C61A | ≤ 0.5 |
| U16A C46G A70G | 0.604 |
| U16A C55A A69C | ≤ 0.5 |
| U16A C55U A57C | ≤ 0.5 |
| U16A C62U | 0.918 |
| U16A C66U | 0.897 |
| U16A G17A C22G C61U G68C | 0.659 |
| U16A G17C A43U A45C C46A C61U | ≤ 0.5 |
| U16A G18A C31U | ≤ 0.5 |
| U16A G18A C31U A65G | 0.548 |
| U16A G18A G56A G67C | ≤ 0.5 |
| U16A G18C C31U G51C | ≤ 0.5 |
| U16A G18C U26A U47C A65C | ≤ 0.5 |
| U16A G23C C27G C34A G44A | ≤ 0.5 |
| U16A G39A A42G C55A C62A | ≤ 0.5 |
| U16A G41A | 1.1 |
| U16A G41A A70U | 0.666 |

| Variant | yeast fitness |
| --- | --- |
| U16A G41C A45C | ≤ 0.5 |
| U16A G48U | 0.754 |
| U16A G52A A57C | 0.571 |
| U16A G63A | 0.798 |
| U16A U19A C46U C61G | 0.571 |
| U16A U19G C33U A40C G41A A43C C61G | ≤ 0.5 |
| U16A U26A C30G U59C | ≤ 0.5 |
| U16A U26A C49G C61A | 0.586 |
| U16A U28C A70C | 0.569 |
| U16A U28C U47C | 0.79 |
| U16A U32A A40C U53A | 0.551 |
| U16A U32C A37U C49G G63A A70U | ≤ 0.5 |
| U16A U32G C55G | ≤ 0.5 |
| U16A U35C | 0.91 |
| U16A U35C A45G G56C | 0.602 |
| U16A U47C | 1.01 |
| U16A U47C A70G | 0.78 |
| U16A U53A A57G | ≤ 0.5 |
| U16A U54C | 0.849 |
| U16C A20U C24U A65U | ≤ 0.5 |

From the RNAGym collection of RNA variant scans (doi:10.1126/science.aae0568)
